Source: ChEMBL document CHEMBL1255244, “Antimycobacterial Activity and Mechanism of Action of NAS-91” (2008)
In brackets after ≈: the same amount, converted by molar mass. Activity calls are given as the source filed them. No cut-off for these calls is given here.

How the values were obtained:
[1] = tested on: BCG; assay: Inhibition of delta-9 desaturase activity in Mycobacterium bovis BCG cell extract 1173P2 assessed as inhibition of oleic acid synthesis at 25 ug/ml after 1 hr in presence of NADPH and [1-14C]stearoyl-CoA; assay type: cell-free; set-up: scale not given: the % may be the effect or the level left; settings: Mycobacterium bovis BCG str. Pasteur 1173P2
How it was run: (§1)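 Cell-free assay. BCG grown in Sauton's with 20 µg/ml FeSO4, French-press lysed in 0.25 M sucrose. 1 mg lysate, 1 µmol NADPH, phosphate buffer pH 7.2, in 1 ml. Inhibitor preincubated 10 min at 37°C, then 0.25 µCi [1-14C]stearoyl-CoA added, 37°C 1 h. Saponified, methylated, [14C]oleate band scraped and counted. Triplicates, one of two experiments, mean ± SEM.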

[2] = tested on: Mycobacterium bovis BCG str. Pasteur 1173P2; assay: Antimycobacterial activity against Mycobacterium bovis BCG 1173P2 assessed as inhibition of oleic acid methyl ester synthesis after 8 hrs; assay type: functional
How it was run: (§2)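 BCG in Sauton's medium, drug 8 h, then [14C]acetate labelling for 16 h. Methyl esters resolved by 2-D TLC: first dimension without silver, hexane-ethyl acetate 19:1 run twice; then silver nitrate layer, petroleum ether-diethyl ether 17:3 run three times. Triplicates, one of three experiments, mean ± SEM, Student's t test.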

[3] = Antimycobacterial activity against Mycobacterium bovis BCG 1173P2; assay type: functional, Mycobacterium bovis BCG str. Pasteur 1173P2; settings: Mycobacterium tuberculosis variant bovis BCG
How it was run: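 M. bovis BCG on Middlebrook 7H11 agar with OADC and increasing inhibitor concentrations. Serial 10-fold dilutions of actively growing culture plated, 37°C for 10 to 14 days.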

[4] = tested on: Mycobacterium bovis BCG str. Pasteur 1173P2; assay: Antimycobacterial activity against Mycobacterium bovis BCG 1173P2 assessed as inhibition of oleic acid methyl ester synthesis at 100 ug/ml after 8 hrs; assay type: functional; how it was run: as §2
[5] = tested on: Mycobacterium bovis BCG str. Pasteur 1173P2; assay: Antimycobacterial activity against Mycobacterium bovis BCG 1173P2 assessed as inhibition of FAS-2 activity at 5 ug/ml after 8 hrs; assay type: functional
How it was run: (§3)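 Mid-log BCG in Sauton's medium, drug at 37°C for 8 h, then 1 µCi/ml [2-14C]acetate for 16 h. Cells PBS-washed, hydrolysed in 15% tetrabutylammonium hydroxide at 100°C overnight, methylated with CH3I. TLC: MAME bands scraped and counted; FAMEs (50,000 cpm) on reverse-phase TLC, chloroform-methanol 2:3. INH 1 µg/ml positive control. Triplicates, one of three experiments, mean ± SEM.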

[6] = tested on: Mycolicibacterium smegmatis; assay: Antimycobacterial activity against Mycobacterium smegmatis at 100 ug/ml after 15 to 20 days by agar proportion method; assay type: functional, organism-based
[7] = tested on: Mycobacterium bovis BCG str. Pasteur 1173P2; assay: Antimycobacterial activity against Mycobacterium bovis BCG 1173P2 assessed as inhibition of mycolic acid biosynthesis; assay type: functional; how it was run: as §3
[8] = tested on: Mycobacterium tuberculosis; assay: Antimycobacterial activity against Mycobacterium tuberculosis H37Rv at 10 ug/ml after 15 to 20 days by agar proportion method; assay type: functional
How it was run: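 Agar proportion method. H37Rv grown in 7H9 at 37°C with shaking to OD600 1.0. Diluted log-phase culture giving about 1,000 CFU plated on 7H11+OADC control and drug-containing plates, incubated 37°C.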

[9] = tested on: BCG 1173P2; assay: Inhibition of delta-9 desaturase activity in Mycobacterium bovis BCG 1173P2 cell extract assessed as inhibition of oleic acid synthesis at 10 to 100 ug/ml after 1 hr in presence of NADPH and [1-14C]stearoyl-CoA; assay type: cell-free; settings: Mycobacterium bovis BCG str. Pasteur 1173P2; how it was run: as §1
[10] = tested on: Mycobacterium bovis BCG str. Pasteur 1173P2; assay: Antimycobacterial activity against Mycobacterium bovis BCG 1173P2 assessed as inhibition of mycolic acid biosynthesis at 100 ug/ml after 8 hrs; assay type: functional; set-up: scale not given: the % may be the effect or the level left; how it was run: as §3

O=C(CC(=O)C(F)(F)F)c1ccc([N+](=O)[O-])cc1
Activity [1]: 25%
Activity [2]: Dose-dependent effect
MIC [3]: 50 µg/mL (≈ 191 µM)
Activity [4]: Active

Oc1ccc(Cl)cc1Oc1ccc(Cl)c2cccnc12
Activity [1]: 75%
Activity [5]: Active
Activity [6]: inactive
Activity [7]: Active
Activity [8]: 99%
Activity [2]: Dose-dependent effect
MIC [3]: 10 µg/mL (≈ 32.7 µM)
Activity [9]: Dose-dependent effect
Activity [10]: 55%
Activity [4]: Active
